Each block holds one molecule with its values, some of them ahead of it.
Tests used:
[1] = Stability in presence of 20% fetal calf serum; format: ADME; settings: cattle
Method in brief: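 Compound incubated in RPMI medium containing 20% fetal calf serum at 37 °C for up to 2 days. Incubation stopped with ethanol, mixture chilled to 4 °C and centrifuged, and clear supernatant analysed by RP-HPLC. Half-life from least-squares linear regression of log[I] versus time, using at least five points.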

[2] = target: T1, Human immunodeficiency virus type 1 protease (Human immunodeficiency virus 1, UniProt Q72874); assay: Inhibition of wild type HIV1 protease dimerization
Method in brief: (§1)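 Recombinant HIV-1 protease (wild-type or mutant) assayed fluorometrically with substrate DABCYL-γ-abu-Ser-Gln-Asn-Tyr-Pro-Ile-Val-Gln-EDANS (emission 490 nm). Conditions: 100 mM sodium acetate, 1 mM EDTA, 1 M NaCl, pH 4.7, 30 °C, 3% v/v DMSO final. Typically 7.5 nM enzyme and 5.2 µM substrate.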

[3] = target: Human immunodeficiency virus type 1 protease (Human immunodeficiency virus 1, UniProt Q72874, G48V/L90M); assay: Inhibition of dimerization of HIV1 protease G48V/L90M mutant; method in brief: as §1
[4] = target: T1, Human immunodeficiency virus type 1 protease; assay: Inhibition of dimerization of HIV1 protease MDR-HM mutant; method in brief: as §1
[5] = target: T1, Human immunodeficiency virus type 1 protease; assay: Inhibition of dimerization of HIV1 protease ANAM-11 mutant; method in brief: as §1
[6] = target: Human immunodeficiency virus type 1 protease (Human immunodeficiency virus 1, UniProt Q72874, D30N); assay: Inhibition of dimerization of HIV1 protease D30N mutant; method in brief: as §1
[7] = target: Human immunodeficiency virus type 1 protease (Human immunodeficiency virus 1, UniProt Q72874, V82A); assay: Inhibition of dimerization of HIV1 protease V82A mutant; method in brief: as §1
[8] = target: T1, Human immunodeficiency virus type 1 protease; assay: Inhibition of dimerization of HIV1 protease […] mutant; method in brief: as §1
[9] = target: T1, Human immunodeficiency virus type 1 protease; assay: Inhibition of wild type HIV1 protease; method in brief: as §1
[10] = target: Human immunodeficiency virus type 1 protease (Human immunodeficiency virus 1) (UniProt Q72874); assay: Inhibition of wild type HIV1 protease dimerization at 5 uM
[11] = target: Human immunodeficiency virus type 1 protease (Human immunodeficiency virus 1) (UniProt Q72874); assay: Inhibition of wild type HIV1 protease at 5 uM
Method in brief: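 Recombinant wild-type HIV-1 protease (7.5 nM) was run with fluorogenic substrate DABCYL-γ-abu-Ser-Gln-Asn-Tyr-Pro-Ile-Val-Gln-EDANS (5.2 µM) in 100 mM sodium acetate, 1 mM EDTA, 1 M NaCl, pH 4.7, 30 °C. DMSO was kept at 3% v/v final. Emission was read at 490 nm. Percent inhibition was measured at 5 µM compound.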

SMILES: COC(=O)[C@@H](NC(=O)[C@H](CC(C)C)NC(=O)[C@@H](NC(=O)CCCOc1ccc2ccc(OCCCC(=O)N[C@H](C(=O)Nc3cccn(CC(N)=O)c3=O)C(C)C)cc2c1)C(C)C)C(C)C
half-life [1]: 41 h

SMILES: COC(=O)[C@@H](NC(=O)[C@@H](CC(C)C)NC(=O)[C@@H](NC(=O)CCCOc1ccc2ccc(OCCCC(=O)NC(C(=O)Nc3cccn(CC(N)=O)c3=O)C(C)C)cc2c1)C(C)C)C(C)C (some centres undefined)
Ki [2]: 400 nM
Ki [3]: 500 nM
Ki [4]: 4800 nM
Ki [5]: 200 nM
Ki [6]: 500 nM
Ki [7]: 240 nM
Ki [8]: 100 nM

SMILES: CC[C@H](C)[C@H](NC(=O)Cn1c(C)ccc(NC(=O)CCCOc2ccc3ccc(OCCCC(=O)N[C@H](C(=O)N[C@H](CC(C)C)C(=O)N[C@H](C(=O)OC)C(C)C)C(C)C)cc3c2)c1=O)C(=O)N[C@H](C(N)=O)[C@@H](C)O
Ki [9]: 9700 nM

inhibition [10]: 28%
inhibition [11]: 28%
SMILES: COC(=O)[C@@H](NC(=O)[C@H](CC(C)C)NC(=O)[C@@H](NC(=O)CCCOc1ccc2ccc(OCCCC(=O)NNC(=O)c3cc(N)ccc3OC)cc2c1)C(C)C)C(C)C

SMILES: COC(=O)[C@@H](NC(=O)[C@@H](CC(C)C)NC(=O)[C@@H](NC(=O)CCCOc1ccc2ccc(OCCCC(=O)Nc3ccc(C)n(CC(=O)Nc4ccc(C)n(CC(=O)OC(C)(C)C)c4=O)c3=O)cc2c1)C(C)C)C(C)C
Ki [9]: 8400 nM

half-life [1]: 28 h
SMILES: COC(=O)[C@@H](NC(=O)[C@H](CC(C)C)NC(=O)[C@@H](NC(=O)CCCOc1ccc2ccc(OCCCC(=O)N[C@H](C(=O)N[C@@H](CC(C)C)C(=O)N[C@H](C(=O)OC)C(C)C)C(C)C)cc2c1)C(C)C)C(C)C

SMILES: COC(=O)[C@@H](NC(=O)[C@H](CC(C)C)NC(=O)[C@@H](NC(=O)CCCOc1ccc2ccc(OCCCC(=O)N[C@H](C(=O)NNC(=O)c3cc(NC(C)=O)ccc3OC)C(C)C)cc2c1)C(C)C)C(C)C
Ki [2]: 200 nM
